Three molecules from ChEMBL document CHEMBL3992553, “New nitrofurans amenable by isocyanide multicomponent chemistry are active against multidrug-resistant and poly-resistant Mycobacterium tuberculosis” (Bioorg Med Chem, 2017) can be followed below.

Each structure is given as a SMILES string. Values after ≈ are worked out from the molar mass of the structure shown.

For orientation: MIC means the lowest concentration found to suppress growth. Low values mean greater potency, high ones weaker potency. What is called EC50 is the concentration giving half of the maximal effect. A word on the IC90: it is the concentration at which the effect reaches the 90% level. The IC50 is the concentration at which inhibition is half-maximal.

Data set [1] deals with Mycobacterium tuberculosis. In words: Antimycobacterial activity against Mycobacterium tuberculosis H37Rv after 7 days by microbroth dilution method. In kind it is functional. Particulars: 168 h. In outline:
(§1)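 REMA. 3-week H37Rv culture (2nd generation on Löwenstein–Jensen) vortexed with glass beads, set to 1.0 McFarland in 7H9, diluted 20-fold in 7H9 + OADC. 2-fold dilutions, final 1.6–400 µg/mL, 200 µL wells. 7 days at 35 °C, then resazurin 18 h. Fluorescence ex 520/em 590. MIC where signal plateaued or matched the 1% population control (t test).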
For orientation: Dilution methods test growth across graded concentrations, often in twofold steps.

The test system of data set [2] is Staphylococcus aureus. As to the kind of experiment: Antibacterial activity against methicillin-resistant Staphylococcus aureus DSM 11822 after 18 hrs. Type of data set: functional. The settings on record: DSM 11822, 18 h. In outline: (§2)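 Broth microdilution MIC. Gram-negatives grown overnight at 37 °C in Müller-Hinton broth + 1% glucose, pH 7.2; Gram-positives in trypticase soy broth with yeast extract, pH 7.2. Inoculum 5×10^5 cfu/mL final. Serial dilutions from 100 µM down to 0.2 µM, DMSO ≤1%. 18 h at 37 °C, moist; OD600. MIC = lowest concentration completely suppressing growth.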

Data set [3] deals with Staphylococcus aureus. As to the kind of experiment: Antibacterial activity against methicillin-resistant Staphylococcus aureus RKI 11-02670 after 18 hrs. Type of data set: functional. Particulars: RKI 11-02670, 18 h. In outline: as §2
In data set [4] the test system is Enterococcus faecium. As to the kind of experiment: Antibacterial activity against Enterococcus faecium DSM 20477 after 18 hrs. The settings on record: DSM 20477, 18 h. In kind it is functional. Summed up: as §2
Data set [5] has as its system Acinetobacter baumannii. As to the kind of experiment: Antibacterial activity against Acinetobacter baumannii DSM 30007 after 18 hrs. In kind it is functional. The settings on record: DSM 30007, 18 h. Summed up: as §2
The subject of data set [6] is Escherichia coli. In words: Growth inhibition of Escherichia coli DSM 1116 at 100 uM after 18 hrs relative to control. Particulars: DSM 1116, 18 h, read-out: GI. In kind it is functional. In outline:
(§3)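 Gram-negative culture grown overnight at 37 °C in Müller-Hinton broth + 1% glucose, pH 7.2, then tested at 5×10^5 cfu/mL final. Compound at 100 µM from DMSO stock, DMSO ≤1%. Incubated 18 h at 37 °C under moist conditions. OD600 read; value reported as % growth inhibition.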

In data set [7] the test system is Pseudomonas aeruginosa. As to the kind of experiment: Growth inhibition of Pseudomonas aeruginosa PA7 DSM 24068 at 100 uM after 18 hrs relative to control. Type of data set: functional. Particulars: PA7 DSM 24068, 18 h, read-out: GI. Summed up: as §3
Data set [8] deals with Klebsiella pneumoniae. In words: Antibacterial activity against Klebsiella pneumoniae DSM 11678 after 18 hrs. In kind it is functional. Particulars: DSM 11678, 18 h. Summed up:
as §2

The test system of data set [9] is Mycobacterium tuberculosis. As to the kind of experiment: Antimycobacterial activity against Mycobacterium tuberculosis H37Rv after 7 days by REMA. In kind it is functional. The settings on record: 168 h. In outline: as §1
The nature of data set [10]: (§4) Cytotoxicity against mouse L929 cells assessed as reduction in cell viability after 5 days by WST1 assay. In kind it is cell-based. The settings on record: mouse, L929 cells. In outline: (§5)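 KB-3-1 or L929 cells, 1500 per well, in DMEM + 5% FBS. Exposed to serially diluted compound for 5 days. WST-1 added, plates incubated at 37 °C (20 min for KB-3-1), absorbance read at 450 nm (reference 600 nm). Viability given as % of controls.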

The test system of data set [11] is L929. Described as §4. In kind it is cell-based. Particulars: Mus musculus, L929, 120 h. In outline: as §5
A short description of data set [12]: (§6) Cytotoxicity against human KB-3-1 cells assessed as reduction in cell viability after 5 days by WST1 assay. Type of data set: cell-based. Particulars: human, KB-3-1 cells. In outline:
as §5
In general terms: Tetrazolium dyes change colour on reduction, which living cells bring about.

Data set [13] deals with KB 3-1. The data set is described as §6. Particulars: Homo sapiens, KB 3-1, 120 h. In kind it is cell-based. Summed up:
as §5

Data set [14] can be described thus: (§7) Cytotoxicity against human MCF7 cells assessed as reduction in cell viability after 5 days by WST1 assay. Particulars: human, MCF7 cells. Type of data set: cell-based. Summed up: (§8)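 MCF-7 cells, 3000 per well, in RPMI + 5% FBS, 0.5% NEAA, 0.5% GlutaMAX and insulin 5 µg/mL. Exposed to serially diluted compound for 5 days. WST-1 incubation 2 h at 37 °C, absorbance read at 450 nm (reference 600 nm). Viability given as % of controls.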

Data set [15] concerns MCF7. The description is as §7. In kind it is cell-based. Particulars: Homo sapiens, MCF7, 120 h. In outline:
as §8

Data set [16] can be described thus: Cytotoxicity against human FS4-LTM cells assessed as reduction in cell viability after 24 hrs by WST1 assay. In kind it is cell-based. In outline:
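FS4-LTM conditionally immortalized human fibroblasts, kept without doxycycline for primary-like behaviour, in DMEM + 5% FBS. Exposed to serially diluted compound for 24 h. WST-1 added, plates incubated at 37 °C, absorbance read at 450 nm (reference 600 nm). Viability given as % of controls set to 100%.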

Data set [17] has as its system Bacillus subtilis. In words: Antibacterial activity against Bacillus subtilis MTCC 121 after 24 hrs by well diffusion method. Type of data set: functional. Particulars: MTCC 121, 24 h. Background: A growth-free zone around the sample is the usual read-out of agar diffusion tests.
Data set [18] deals with Staphylococcus aureus. In words: Antibacterial activity against Staphylococcus aureus MLS16 MTCC 2940 after 24 hrs by well diffusion method. In kind it is functional. The settings on record: MLS16 MTCC 2940, 24 h.

With `O=[N+]([O-])c1ccc(C2=NOC(c3ccc(N4CCC(Oc5ccc(OC(F)(F)F)cc5)CC4)c(F)c3)C2)o1` (stereo not given), the lowest concentration to inhibit growth in [1] (MIC) was 0.001 µg/mL (≈ 0.00187 µM).

Regarding `CC1(C(=O)NC2CCCCC2)CN(S(=O)(=O)c2ccccc2[N+](=O)[O-])CC(=O)N1/N=C/c1ccc([N+](=O)[O-])o1` (stereo not given), the MIC was 100 µM (≈ 56.3 µg/mL) in data set [2]; 100 µM (≈ 56.3 µg/mL) in data set [3]; > 100 µM in data set [4]; > 100 µM in data set [5]; > 100 µM in [8]; 22 µM (≈ 12.4 µg/mL) in data set [9]. The molecule further registered an EC50 in data set [3] of 75 µM. Further, the inhibition of growth at 100 µM stood at 88% in data set [6] and 85% in [7]. For the same molecule, the concentration for an effect of 90% (IC90) at 120 h in data set [10], in [12] and in data set [14] was > 100 µM each time. The half-inhibitory concentration (IC50) was 22.9 to 100 µM in data set [11]; 26.7 to 27 µM in [13]; 12 µM in data set [15]; 12 to 100 µM in data set [16] (Homo sapiens, FS4-LTM, 24 h). In addition, the IC90 at 24 h in data set [16] (human, FS4-LTM cells) is > 100 µM.

In the case of `O=C(NCc1cn(-c2ccccc2)nn1)c1ccc([N+](=O)[O-])o1`, the minimal inhibitory concentration (MIC) in data set [17] was 7.8 µg/mL (≈ 24.9 µM); in data set [18], 1.9 µg/mL (≈ 6.06 µM).
